Assay outcomes deposited in PubChem by several laboratories.
Most compounds without a hit are left out; they make up all but 2.3% or so of the library.
ASAP1 GAP inh – inhibitors of human ASAP1 ArfGAP activity | AID 624377 | inhibition, % at 16.5 µM | ASAP1-stimulated ARF1 GTP hydrolysis, GDP FP detection | Q9ULH1 | 360,000 tested, 0.19% active; in the data active = inhibition above about 25%;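 also: 0% = vehicle with enzyme and substrate and 100% = no enzyme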
HGIII-sPLA2 inh – Inhibits HGIII-sPLA2 liposome hydrolysis, primary screen; Q9NZ20; QFRET BODIPY PC-A2 liposome hydrolysis, fluorescence; inhibition, % at 12.2 µM; 370,000 tested, 0.56% active; AID 743126;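 active = inhibition above mean plus 3 SD of compounds lying within the high and low control bounds, cut at about 19% in these data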;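 also: 0% = median of test compound wells and 100% = no enzyme DMSO wells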
ARFGAP1 inh – inhibits rat ARF GTPase activating protein 1; 360,000 tested, 0.26% active; Arfgap1-stimulated ARF1 GTP hydrolysis, GDP FP detection; inhibition, % at 16.5 µM;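 active = inhibition above a per-plate limit, mean inhibition of low control wells plus 3 SD, cut at about 25% in these data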;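 also: 0% = DMSO wells with enzyme and 100% = wells lacking Arfgap1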
Target sequence (Q62848 1-136 limits assumed): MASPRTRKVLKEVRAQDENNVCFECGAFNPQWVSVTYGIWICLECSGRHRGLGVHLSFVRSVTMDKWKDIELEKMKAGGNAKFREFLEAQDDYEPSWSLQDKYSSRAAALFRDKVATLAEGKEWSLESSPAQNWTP
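System: truncated rat Arfgap1 GAP domain / Benchmarks: high control wells lacking Arfgap1, low control full reaction with DMSO / Times: compound-enzyme preincubation 20 min, reaction 120 min, detection 60 min, 25 °C / Repeats: one replicate per compound / Also added: human ARF1(Δ1-17)-GTP substrate / Measured by: Tracer-displacement fluorescence polarization with EDTA stop, 620/688 nm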
Calb FLC – affects C. albicans growth with fluconazole; C. albicans CaCi-2 + fluconazole, Alamar Blue growth, 48 h; growth inhibition, % (test concentration not listed); 300,000 tested, 0.57% active; AID 1979;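 active = growth inhibition above about 58% in most replicates, limit read from the data, passing the limit was not always enough; inconclusive = exactly half the replicates above a set limit; inactive = most replicates below a set limit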;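 also: all wells also contain fluconazole at 8 µg/ml as a sub-toxic cotreatment; 0% = median of DMSO wells and 100% = median of geldanamycin control wells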
SKKanGAS inh – blocks kanamycin growth of S. pyogenes SKKanGAS strain. BacTiter-Glo, 6 h. inhibition, % at 7.5 µM. 300,000 tested, 1.3% active. AID 1662;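 active = mean replicate score, as percent of positive control median, at least 50; inconclusive = mean below 50 but one replicate at or above 50; inactive = mean and every replicate below 50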;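 also: strain carries kanamycin resistance gene driven by streptokinase promoter and grows in 40 µg/ml kanamycin; loss of luminescence reflects streptokinase promoter inhibition or plain growth inhibition; 0% = median of DMSO wells and 100% = positive control at its reference dose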
* = called active by the depositor; ? = inconclusive; . = no result given.

SMILES	ASAP1 GAP inh	HGIII-sPLA2 inh	ARFGAP1 inh	Calb FLC	SKKanGAS inh
O=C(NNC(=S)Nc1ccccc1)c1cccs1	-3	18	11	-2	2
CCC(=O)Nc1nc2ccccc2n1Cc1ccccc1Cl	-5	-1	-11	36	63*
COc1cccc(NC(=O)COc2ccc3c(c2)CCC3)c1	3	-2	-9	100*	9
CCc1ccc(S(=O)(=O)/N=C2\C=C(Nc3cccc(C(=O)O)c3)C(=O)c3ccccc32)cc1	22	-5	3	47	106*
O=C(C[n+]1cnn(CC(=O)c2ccc(Cl)cc2Cl)c1)c1ccc([N+](=O)[O-])cc1	9	8	4	-1	93*
CCC(=O)Nc1nc2ccccc2n1Cc1ccc(Cl)cc1	1	-1	-7	-1	62*
Cn1nc(-c2ccccc2F)c2cc(C(=O)Nc3ccc4c(c3)OCCO4)sc21	5	-9	8	41	26
c1ccc(C(c2c[nH]c3ccccc23)c2c[nH]c3ccccc23)nc1	3	-85	16	4	76*
CC(C)(C)OC(=O)/C=C/[C@@H](CC1CCCC1)Sc1ccc(C(C)(C)C)cc1	.	6	.	.	.
COc1ccc(CN2C[C@H](COCc3ccccc3)Oc3cccc(N4CCCC4)c3S2(=O)=O)cc1	-5	6	11	.	.
CCOC(=O)c1cc2sccc2n1CC(=O)N1CCCC1	-11	9	10	106*	6
O=C(N/N=C/c1cc([N+](=O)[O-])ccc1O)C(O)(c1ccccc1)c1ccccc1	-10	-6	7	98*	51*
COc1ccc(NC(=O)CSc2nnc(-c3n[nH]c4c3CCC4)n2N)cc1	.	4	.	.	.
CCCC[C@H]1C2CC(OC(=O)Nc3ccc(C(F)(F)F)cc3)C(C2)[C@H]2CCCCN21 (some centres undefined)	.	3	.	.	.
CCc1ccc(NC(=O)c2nc(S(=O)(=O)Cc3ccccc3)ncc2Cl)cc1	-1	-16	-2	10	46
Cc1cccc(-n2c(N)c(-c3nc4ccccc4n3C)c3nc4ccccc4nc32)c1	2	-2	0	-3	78*
CCCCOCC1CN(CCCC)S(=O)(=O)c2c(cccc2N(C)S(=O)(=O)c2ccc(C)cc2)O1 (centres undefined)	-1	-2	0	.	.
C/C(N)=C(/C#N)C(=O)CSc1nc2scc(-c3ccc(F)cc3)c2c(=O)n1C	5	-3	-4	60	70*
CCOC(=O)/C(=N\Nc1cccc(C(F)(F)F)c1)N1CCOCC1	4	9	14	114*	-7
COC(=O)C1CN(Cc2cn(Cc3ccccc3)nn2)CCS(=O)(=O)N1Cc1ccccc1 (centres undefined)	.	-3	.	.	.
CC(NCc1ccco1)C(=O)N1CCN(c2cccc(C(F)(F)F)c2)CC1 (centres undefined)	.	-1	.	.	.
Cn1cc(C(c2ccccn2)c2cn(C)c3ccccc23)c2ccccc21	-3	-1	10	94*	16
CCc1ccc(-c2cn(C3CCCCC3)c(=S)[nH]2)cc1	16	23*	3	-16	18
COc1ccccc1/C=C1\SC(=S)N(CCC(=O)NNC(=O)c2ccccc2O)C1=O	.	.	.	-6	52*
CCc1ccc(CC2(O)CC(C)N(C)CC2C)cc1 (centres undefined)	-1	2	6	-11	-3
COc1ccc(C(=O)N/N=C(\Cc2ncc[nH]2)c2ccccc2)cc1	-11	1	8	98*	1
COC(=O)[C@H]1C[C@@]2(C3C=CC=C3)c3ccccc3N[C@H]2N1	.	-3	.	.	.
COC(=O)c1cc(C)sc1NC(=O)c1cccnc1	-1	2	-2	110*	-11
CCC(=O)NC(c1cccs1)c1cc(Cl)c2cccnc2c1O (centres undefined)	4	14	2	99*	66*
CC(C)(C)c1ccc(CC(=O)N2CCC2(C)C(=O)Nc2cccc3cccnc23)cc1 (centres undefined)	-15	-4	8	.	.
